Among the data in article PMC9075125 (RSC Advances, 2019) are IC50 values, retold here.

Assay in all cases: Cell proliferation assay
Assay type in all cases: cell-based

Assay [1] has as its system non-small cell lung cancer cell line NCI-H460. The settings on record: Homo sapiens, NCI-H460, 48 h, read-out: IC50, antiproliferation, Non-small cell lung cancer (H460). The method in brief:
(§1)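 Log-phase adherent cells were seeded at 5 × 10^4 cells per mL and allowed 24 h before test compound was added at a range of concentrations for 48 h. MTT (5 mg mL−1 stock) was added for a further 4 h. Medium was removed, formazan dissolved in DMSO, and the plate read on a microplate reader. IC50 was calculated from dose–response curves of three independent assays.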

The subject of assay [2] is human colon cancer cell line HT-29. The settings on record: HT-29, 48 h, read-out: IC50, antiproliferation, Human colon cancer (HT-29). A digest of the protocol: as §1
Assay [3] relates to human breast cancer cell line MCF-7. The following applies: MCF7, 48 h, read-out: IC50, antiproliferation, Human breast cancer (MCF-7). A digest of the protocol:
as §1

As to `CC[C@@]1(O)C(=O)OCc2c1cc1n(c2=O)Cc2cc3ccccc3nc2-1` [CPT, camptothecin], the IC50 came to 0.04 ± 0.002 µM in assay [1], 0.04 ± 0.02 µM in assay [2] and 0.37 ± 0.05 µM in assay [3].
